# Results published in PMC2911665 (The Journal of Cell Biology, 2010).
# Numbering of substitutions follows the chain as printed. Where a SMILES comes first, the peptide text is derived from it. The star is where a group is joined. Cbz = O=C(OCc1ccccc1)*
# T1: Y120A-SPSB2 (12–224) (mouse, UniProt O88838 12-224, Y120A)
# T1 sequence (looked up): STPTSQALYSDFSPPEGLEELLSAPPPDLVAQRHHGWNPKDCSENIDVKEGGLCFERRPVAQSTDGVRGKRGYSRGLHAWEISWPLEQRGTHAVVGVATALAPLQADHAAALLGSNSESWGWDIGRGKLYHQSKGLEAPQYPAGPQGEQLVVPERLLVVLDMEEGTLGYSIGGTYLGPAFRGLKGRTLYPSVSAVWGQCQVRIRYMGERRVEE
# T2: SPSB2 SPRY domain (residues 12–224) (mouse, UniProt O88838 12-224)
# T2 sequence (looked up): T1 sequence (looked up) with A109Y
# B1: Par-4: prostate apoptosis response protein 4, SPSB binding partner containing ELNNNL (human) (protein, UniProt Q96IZ0 1-340, looked up)
# PRKC apoptosis WT1 regulator …: MATGGYRTSSGLGGSTTDFLEEWKAKREKMRAKQNPPGPAPPGGGSSDAAGKPPAGALGTPAAAAANELNNNLPGGAPAAPAVPGPGGVNCAVGSAMLTRAAPGPRRSEDEPPAASASAAPPPQRDEEEPDGVPEKGKSSGPSARKGKGQIEKRKLREKRRSTGVVNIPAAECLDEYEDDEAGQKERKREDAITQQNTIQNEAVNLLDPGSSYLLQEPPRTVSGRYKSTTSVSEEDVSSRYSRTDRSGFPRYNRDANVSGTLVSSSTLEKKIEDLEKEVVRERQENLRLVRLMQDKEEMIGKLKEEIDLLNRDLDDIEDENEQLKQENKTLLKVVGQLTR
# Experiments:
# [1] = system: iNOS degradation in Spsb2T/+ BMDMs; assay: iNOS degradation in Spsb2T/+ BMDMs after LPS/IFN-γ stimulation and wash; format: cell-based, mouse; conditions: 10 µM MG-132 in fresh medium after wash
# In short: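 Bone marrow macrophages (>95% CD11b+ after 6 d culture) from littermate controls, SPSB2-transgenic or SOCS-box-deleted transgenic mice, stimulated overnight with LPS/IFN-γ or left unstimulated. Washed, refed with medium ±10 µM MG-132 (proteasome inhibitor), lysed at set times after wash. Lysates run on SDS-PAGE, blotted with anti-iNOS, peroxidase secondary and ECL. Membranes stripped (0.1 M Gly, pH 2.9) and reprobed for tubulin as loading control.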
# SPSB1 = SPSB1 binding to Par-4; ref Woo et al., 2006; cited from earlier work
# SPSB2 = SPSB2 binding to Par-4; ref Woo et al., 2006; cited from earlier work
# Y120A-SPSB2 (12–224) = molecular target: T1, Y120A-SPSB2 (12–224); assay: ITC
# [2] = molecular target: T2, SPSB2 SPRY domain (residues 12–224); assay: ITC
Molecule,Kd [2] [nM],also measured
CC(C)C[C@@H](C=O)NC(=O)[C@H](CC(C)C)NC(=O)[C@H](CC(C)C)NC(=O)OCc1ccccc1 [MG-132] (Cbz-Leu-Leu-Leu-aldehyde),,effect on enhanced iNOS degradation [1]: abrogated
B1,,Kd (SPSB1): 146 nM; Kd (SPSB2): 4700 nM
"Ac-KEEKDINNNVKKT-NH2 [iNOS N-terminal peptide, wild type (Ac-KEEKDINNNVKKT-NH2)]",13.3 ± 3,fold reduction of affinity against wild-type SPSB2 (12–224) (Y120A-SPSB2 (12–224)): ~5000 fold
Ac-KEEKDINNNAKAT-NH2 [iNOS N-terminal peptide N (Ac-KEEKDINNNAKAT-NH2)],180 ± 39,
Ac-KEEKDINNNVKAT-NH2 [iNOS N-terminal peptide M (Ac-KEEKDINNNVKAT-NH2)],29.8 ± 12.2,
Ac-KEEKAINNNVKKT-NH2 [iNOS N-terminal peptide E (Ac-KEEKAINNNVKKT-NH2)],21600 ± 750,
Ac-KEEADINNNAKAT-NH2 [iNOS N-terminal peptide O (Ac-KEEADINNNAKAT-NH2)],311 ± 37,
Ac-KEEKDINANVKKT-NH2 [iNOS N-terminal peptide I (Ac-KEEKDINANVKKT-NH2)],826 ± 20,
Ac-KEEKDINNNAKKT-NH2 [iNOS N-terminal peptide L (Ac-KEEKDINNNAKKT-NH2)],56.8 ± 11.2,
Ac-KEEKDIANNVKKT-NH2 [iNOS N-terminal peptide G (Ac-KEEKDIANNVKKT-NH2)],17200,
Ac-KEEKDANNNVKKT-NH2 [iNOS N-terminal peptide F (Ac-KEEKDANNNVKKT-NH2)],23.5 ± 9.9,
Ac-KEAADINNNVKKT-NH2 [iNOS N-terminal peptide D (Ac-KEAADINNNVKKT-NH2)],65.4 ± 7.4,
Ac-KEAKDINNNVKKT-NH2 [iNOS N-terminal peptide B (Ac-KEAKDINNNVKKT-NH2)],14 ± 3,
Ac-KEEADINNNVKKT-NH2 [iNOS N-terminal peptide C (Ac-KEEADINNNVKKT-NH2)],127 ± 23,
Ac-KEEKDIQNNVKKT-NH2 [iNOS N-terminal peptide H (Ac-KEEKDIQNNVKKT-NH2)],40500,
